In ChEMBL document CHEMBL1128519, “Semisynthetic chemical modification of the antifungal lipopeptide echinocandin B (ECB): structure-activity studies of the lipophilic and geometric parameters of polyarylated acyl analogs of ECB” (J Med Chem, 1995):
Values after ≈ are worked out from the molar mass of the structure shown. Numbered stars: 1 amine (or outer) side, 2 acyl side, 3 side chain; on linkers, the order of the positions; unused ones are H or OH. Bridge positions count the residues as written; N and C are the ends. Square brackets hold non-standard residues; d marks the D form. Peptide text beside a SMILES is read from it. * marks the point of attachment. Orn(4R-OH,5R-OH) = O=C([C@H](C[C@@H](O)[C@@H](O)N[*:3])N[*:1])[*:2]; hTyr(3S-OH,4S-OH) = N[C@H](C(=O)O)[C@H](O)[C@@H](O)c1ccc(O)cc1; X3 = CC(C)(C)OCCOc1ccc(C#Cc2ccc(-c3ccc(C(=O)*)cc3)cc2)cc1; X4 = CC(C)(C)OCCOc1ccc(-c2ccc(-c3ccc(C(=O)*)cc3)cc2)cc1; X1 = O=C(c1ccc(-c2ccc(-c3ccc(-c4ccccc4)cc3)cc2)cc1)*; Pro(3S-OH,4S-Me) = C[C@H]1CN[C@H](C(=O)O)[C@H]1O; Benzoyl(4-octyloxy) = CCCCCCCCOc1ccc(C(=O)*)cc1; X5 = O=C(c1ccc(C#Cc2ccc(C#Cc3ccccc3)cc2)cc1)*; Hyp = O=C(O)[C@@H]1C[C@@H](O)CN1

Legend:
Candida albicans [1] = assay: In vivo antifungal activity administered orally against Candida albicans infections in mice.; assay type: functional; conditions: po
In short: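 X-irradiated (400 r, 24 h prior) male ICR mice infected iv with 2 × 10^6 C. albicans A26 cells. Oral gavage in cremophor (5%)/linoleic acid (8%)/water vehicle, b.i.d. × 4 starting immediately post-infection. 10 mice per dose level. Study ends at day 7; ED50 = dose giving 50% survival, by Reed-Muench.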

[2] = molecular target: Beta-1,3-glucan synthase (Candida albicans) (UniProt O13428); assay: In vitro inhibition of glucan synthase obtained from Candida albicans at a concentration of 10 ug/mL.
In short: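 Purified, solubilized β-(1,3)-D-glucan synthase prepared from C. albicans. Percent inhibition measured at 10 µg/mL compound, single determination.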

Candida albicans [3] = assay: In vivo antifungal activity administered intraperitoneally against Candida albicans infections in mice.; assay type: functional; conditions: ip
In short: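 Male ICR mice (18-20 g), X-irradiated with 400 r 24 h before iv tail-vein infection with 2 × 10^6 C. albicans A26 cells in saline. Compounds suspended in β-cyclodextrin, given parenterally at 0, 4, 24 and 48 h post-infection. 10 mice per dose, top dose 10 mg/kg with 2-fold dilutions down to 0.039 mg/kg. 7-day survival; ED50 by Reed-Muench.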

Candida albicans [4] = assay: Antifungal activity against Candida albicans; assay type: functional
In short: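 Broth microdilution, C. albicans A26 (ATCC 62342) grown on Sabouraud dextrose agar at 35 °C; inoculum 1 × 10^5 conidia/mL in antibiotic 3 broth. Compounds dissolved at 1.0 mg/mL in methanol, 2-fold serial dilutions from 80 µg/mL, duplicate. Read after 48 h at 35 °C. MIC = lowest concentration completely inhibiting visible growth.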

Beta-1,3-glucan synthase (Candida albicans), sequence (O13428 as listed by the source): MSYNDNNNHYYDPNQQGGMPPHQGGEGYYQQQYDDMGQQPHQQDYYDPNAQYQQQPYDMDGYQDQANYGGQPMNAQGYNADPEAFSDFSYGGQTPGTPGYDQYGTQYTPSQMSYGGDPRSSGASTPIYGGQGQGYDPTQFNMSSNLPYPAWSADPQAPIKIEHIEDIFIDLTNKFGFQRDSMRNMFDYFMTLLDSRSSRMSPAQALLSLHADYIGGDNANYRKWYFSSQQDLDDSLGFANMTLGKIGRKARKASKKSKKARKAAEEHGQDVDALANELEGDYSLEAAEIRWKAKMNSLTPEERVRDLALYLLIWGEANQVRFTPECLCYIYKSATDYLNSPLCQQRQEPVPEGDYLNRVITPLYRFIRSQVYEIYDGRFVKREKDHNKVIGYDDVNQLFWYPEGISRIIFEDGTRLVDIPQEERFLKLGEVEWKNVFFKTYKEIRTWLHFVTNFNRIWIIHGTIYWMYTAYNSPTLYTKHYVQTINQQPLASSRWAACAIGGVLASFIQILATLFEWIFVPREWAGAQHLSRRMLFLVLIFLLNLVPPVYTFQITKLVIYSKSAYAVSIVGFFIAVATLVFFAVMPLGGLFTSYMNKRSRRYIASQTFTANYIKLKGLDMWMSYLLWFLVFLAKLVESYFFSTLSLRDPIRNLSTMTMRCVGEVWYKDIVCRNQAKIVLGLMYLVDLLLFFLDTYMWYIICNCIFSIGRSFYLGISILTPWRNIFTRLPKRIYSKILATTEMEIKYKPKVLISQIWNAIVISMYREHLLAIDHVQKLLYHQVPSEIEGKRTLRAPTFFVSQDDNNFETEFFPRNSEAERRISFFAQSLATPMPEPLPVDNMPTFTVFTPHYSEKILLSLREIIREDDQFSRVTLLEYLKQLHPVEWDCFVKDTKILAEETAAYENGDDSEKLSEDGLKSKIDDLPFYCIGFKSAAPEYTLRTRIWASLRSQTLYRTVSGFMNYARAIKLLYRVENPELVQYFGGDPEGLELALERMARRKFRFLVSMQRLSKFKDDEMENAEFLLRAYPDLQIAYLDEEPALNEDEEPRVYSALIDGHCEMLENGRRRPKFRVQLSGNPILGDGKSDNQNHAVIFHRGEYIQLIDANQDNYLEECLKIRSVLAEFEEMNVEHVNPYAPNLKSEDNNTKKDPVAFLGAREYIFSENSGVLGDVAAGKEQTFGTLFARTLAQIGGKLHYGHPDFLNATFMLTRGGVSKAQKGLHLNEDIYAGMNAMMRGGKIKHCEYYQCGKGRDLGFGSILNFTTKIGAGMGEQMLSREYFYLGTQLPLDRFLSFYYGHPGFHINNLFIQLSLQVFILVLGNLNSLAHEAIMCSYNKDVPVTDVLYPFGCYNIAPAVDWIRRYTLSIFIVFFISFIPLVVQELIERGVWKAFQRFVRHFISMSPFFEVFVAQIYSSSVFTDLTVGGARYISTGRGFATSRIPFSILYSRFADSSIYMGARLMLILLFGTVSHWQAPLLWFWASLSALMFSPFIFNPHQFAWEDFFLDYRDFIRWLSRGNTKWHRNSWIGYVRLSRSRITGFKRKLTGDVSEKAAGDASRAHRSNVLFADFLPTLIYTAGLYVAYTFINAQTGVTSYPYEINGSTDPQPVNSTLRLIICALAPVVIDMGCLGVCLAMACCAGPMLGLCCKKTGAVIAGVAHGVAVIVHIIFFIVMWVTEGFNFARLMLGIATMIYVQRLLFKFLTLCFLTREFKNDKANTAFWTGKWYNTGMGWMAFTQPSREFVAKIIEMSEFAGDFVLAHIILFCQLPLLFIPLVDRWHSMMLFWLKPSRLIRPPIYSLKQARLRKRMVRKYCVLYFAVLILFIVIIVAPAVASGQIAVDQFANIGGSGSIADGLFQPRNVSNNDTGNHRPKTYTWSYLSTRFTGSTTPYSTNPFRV

For C[C@@H](O)[C@@H]1NC(=O)[C@H]([C@H](O)[C@@H](O)c2ccc(O)cc2)NC(=O)[C@@H]2C[C@@H](O)CN2C(=O)[C@H]([C@@H](C)O)NC(=O)[C@@H](NC(=O)c2ccc(C#Cc3ccc(C#Cc4ccccc4)cc3)cc2)C[C@@H](O)[C@@H](O)NC(=O)[C@@H]2[C@@H](O)[C@@H](C)CN2C1=O (X5-[Orn(4R-OH,5R-OH)]T[Hyp][hTyr(3S-OH,4S-OH)]T[Pro(3S-OH,4S-Me)]; lactam 1-C), the ED50 (Candida albicans [1]) was 16 mg/kg, the inhibition [2] was 81.3% and the ED50 (Candida albicans [3]) was 4.5 mg/kg. It also gave an MIC (Candida albicans [4]) of 0.01 µg/mL (≈ 0.00907 µM).

For CCCCCCCCOc1ccc(C(=O)N[C@H]2C[C@@H](O)[C@@H](O)NC(=O)[C@@H]3[C@@H](O)[C@@H](C)CN3C(=O)[C@H]([C@@H](C)O)NC(=O)[C@H]([C@H](O)[C@@H](O)c3ccc(O)cc3)NC(=O)[C@@H]3C[C@@H](O)CN3C(=O)[C@H]([C@@H](C)O)NC2=O)cc1 [CILOFUNGIN] ({Benzoyl(4-octyloxy)}-[Orn(4R-OH,5R-OH)]T[Hyp][hTyr(3S-OH,4S-OH)]T[Pro(3S-OH,4S-Me)]; lactam 1-C), the ED50 (Candida albicans [1]) was over 400 mg/kg, the inhibition [2] was 76% and the ED50 (Candida albicans [3]) was 7.6 mg/kg. It also gave an MIC (Candida albicans [4]) of 0.312 µg/mL (≈ 0.303 µM).

Work on C[C@@H](O)[C@@H]1NC(=O)[C@H]([C@H](O)[C@@H](O)c2ccc(O)cc2)NC(=O)[C@@H]2C[C@@H](O)CN2C(=O)[C@H]([C@@H](C)O)NC(=O)[C@@H](NC(=O)c2ccc(-c3ccc(-c4ccc(-c5ccccc5)cc4)cc3)cc2)C[C@@H](O)[C@@H](O)NC(=O)[C@@H]2[C@@H](O)[C@@H](C)CN2C1=O (X1-[Orn(4R-OH,5R-OH)]T[Hyp][hTyr(3S-OH,4S-OH)]T[Pro(3S-OH,4S-Me)]; lactam 1-C) yielded an ED50 (Candida albicans [1]) of 39.7 mg/kg, an inhibition [2] of 74.7% and an ED50 (Candida albicans [3]) of 0.4 mg/kg. It also gave an MIC (Candida albicans [4]) of under 0.01 µg/mL.

In the case of C[C@@H](O)[C@@H]1NC(=O)[C@H]([C@H](O)[C@@H](O)c2ccc(O)cc2)NC(=O)[C@@H]2C[C@@H](O)CN2C(=O)[C@H]([C@@H](C)O)NC(=O)[C@@H](NC(=O)c2ccc(-c3ccc(C#Cc4ccc(OCCOC(C)(C)C)cc4)cc3)cc2)C[C@@H](O)[C@@H](O)NC(=O)[C@@H]2[C@@H](O)[C@@H](C)CN2C1=O (X3-[Orn(4R-OH,5R-OH)]T[Hyp][hTyr(3S-OH,4S-OH)]T[Pro(3S-OH,4S-Me)]; lactam 1-C), the ED50 (Candida albicans [1]) is reported as 7.6 mg/kg, the inhibition [2] is reported as 82.4% and the ED50 (Candida albicans [3]) is reported as 0.2 mg/kg. The MIC (Candida albicans [4]) was 0.02 µg/mL (≈ 0.0167 µM).

With C[C@@H](O)[C@@H]1NC(=O)[C@H]([C@H](O)[C@@H](O)c2ccc(O)cc2)NC(=O)[C@@H]2C[C@@H](O)CN2C(=O)[C@H]([C@@H](C)O)NC(=O)[C@@H](NC(=O)c2ccc(-c3ccc(-c4ccc(OCCOC(C)(C)C)cc4)cc3)cc2)C[C@@H](O)[C@@H](O)NC(=O)[C@@H]2[C@@H](O)[C@@H](C)CN2C1=O (X4-[Orn(4R-OH,5R-OH)]T[Hyp][hTyr(3S-OH,4S-OH)]T[Pro(3S-OH,4S-Me)]; lactam 1-C) the ED50 (Candida albicans [1]) was 21.3 mg/kg, the inhibition [2] was 76.1% and the ED50 (Candida albicans [3]) was 0.4 mg/kg. For the same molecule, the MIC (Candida albicans [4]) was 0.06 µg/mL (≈ 0.0513 µM).
